Laboratory results taken from ChEMBL document CHEMBL4842395, “Design and Synthesis of Oleanolic Acid Trimers to Enhance Inhibition of Influenza Virus Entry” (ACS Med Chem Lett, 2021).
The source made the active and inactive calls. The calls are words filed in the database; no cut-off is given here.

Assays:
Influenza A virus [1] = experiment: Antiviral activity against Influenza A virus (A/WSN/1933(H1N1)) infected in MDCK cells assessed as s reduction in virus-induced cytopathic effect after 40 hrs incubation by CellTiter-Glo assay; type: functional, organism-based
Procedure, shortened: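 CPE-based dose–response in MDCK cells infected with A/WSN/33 (H1N1), using the CellTiter-Glo viability read-out. Medium with 1% DMSO was the negative control and oseltamivir phosphate the positive control. IC50 is the concentration giving 50% inhibition of virus-induced CPE. Means of duplicate samples from three independent experiments.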

[2] = Cytotoxicity against MDCK cells assessed as reduction in cell viability by CellTiter-Glo assay; type: cell-based, Canis lupus familiaris; conditions: dog
Procedure, shortened: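 Viability of normal, uninfected MDCK cells measured by CellTiter-Glo. Medium containing 1% DMSO was the negative control. CC50 is the concentration that reduces viability by 50%.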

Influenza A virus [3] = experiment: Antiviral activity against Influenza A virus (A/Hong Kong/4801/2014 (H3N2)) infected in cells assessed as reduction in infected cells; type: functional, organism-based
Influenza B virus = experiment: Antiviral activity against Influenza B virus (B/Sichuan/531/2018(Victoria)) infected in cells assessed as reduction in infected cells; type: functional, organism-based
[4] = Selectivity index, ratio of CC50 for MDCK cells to IC50 for antiviral activity against Influenza A virus (A/Hong Kong/4801/2014 (H3N2)); type: toxicity; conditions: dog, read-out: Ratio CC50/IC50
[5] = Selectivity ratio of CC50 for MDCK cells to IC50 for Influenza A virus A/WSN/33(H1N1) infected in MDCK cells; type: toxicity, cell-based; conditions: dog, read-out: Ratio CC50/IC50
Procedure, shortened: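 Selectivity index calculated as CC50 (uninfected MDCK cells, CellTiter-Glo) divided by IC50 (inhibition of A/WSN/33 H1N1-induced CPE in MDCK cells).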

Influenza A virus [6] = experiment: Antiviral activity against Influenza A virus (A/WSN/1933(H1N1)) infected in MDCK cells assessed as inhibition of virus-induced cytopathic effect at 100 uM measured after 40 hrs incubation by inverted microscpic imaging analysis; type: functional
Procedure, shortened: (§1)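 MDCK cells infected with influenza A/WSN/33 (H1N1), with compounds at 100 μM. Viral CPE judged by direct microscopic observation. DMSO served as the negative control and oseltamivir phosphate as the positive control. Triplicate experiments, with standard deviations.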

[7] = Selectivity index, ratio of CC50 for MDCK cells to IC50 for antiviral activity against Influenza A virus (B/Sichuan/531/2018(Victoria)); type: toxicity; conditions: dog, read-out: Ratio CC50/IC50
Influenza A virus [8] = experiment: Antiviral activity against Influenza A virus (A/WSN/1933(H1N1)) infected in MDCK cells assessed as reduction in virus-induced cytopathic effect at 100 uM measured after 40 hrs incubation by inverted microscpic imaging analysis; type: functional, organism-based; procedure, shortened: as §1
[9] = biological target: Hemagglutinin (Influenza A virus (A/Puerto Rico/8/1934(H1N1))) (UniProt P03452); experiment: Inhibition of hemagglutinin in compound-pretreated Influenza A virus (A/WSN/1933(H1N1)) infected in chicken RBC assessed as reduction in virus-induced agglutination measured after 25 mins; type: cell-based; conditions: Erythrocyte
Hemagglutinin (Influenza A virus (A/Puerto Rico/8/1934(H1N1))), sequence (P03452 whole entry): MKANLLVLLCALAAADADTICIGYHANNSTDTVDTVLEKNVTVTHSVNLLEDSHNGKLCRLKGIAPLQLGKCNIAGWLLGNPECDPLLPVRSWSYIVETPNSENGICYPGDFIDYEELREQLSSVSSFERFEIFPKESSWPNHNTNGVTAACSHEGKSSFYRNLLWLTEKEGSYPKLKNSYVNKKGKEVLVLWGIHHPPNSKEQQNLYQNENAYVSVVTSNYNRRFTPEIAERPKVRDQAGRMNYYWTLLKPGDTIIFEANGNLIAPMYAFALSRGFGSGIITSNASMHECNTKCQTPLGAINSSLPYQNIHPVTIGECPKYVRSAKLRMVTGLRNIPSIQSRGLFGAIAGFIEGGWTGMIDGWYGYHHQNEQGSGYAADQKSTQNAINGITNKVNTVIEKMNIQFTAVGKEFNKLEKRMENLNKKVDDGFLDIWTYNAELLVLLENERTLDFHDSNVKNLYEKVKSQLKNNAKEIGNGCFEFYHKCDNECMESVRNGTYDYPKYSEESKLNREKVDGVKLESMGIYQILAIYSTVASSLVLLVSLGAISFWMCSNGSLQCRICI
Procedure, shortened: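 Hemagglutination inhibition: virus pretreated with compound, then chicken erythrocytes added and incubated a further 25 min at room temperature. Anti-HA antibody served as the positive control.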

## CC1(C)CC[C@]2(C(=O)NCCCc3cn(Cc4cc(Cn5cc(CCCNC(=O)[C@]67CCC(C)(C)C[C@H]6C6=CC[C@@H]8[C@@]9(C)CC[C@H](O)C(C)(C)[C@@H]9CC[C@@]8(C)[C@]6(C)CC7)nn5)cc(Cn5cc(CCCNC(=O)[C@]67CCC(C)(C)C[C@H]6C6=CC[C@@H]8[C@@]9(C)CC[C@H](O)C(C)(C)[C@@H]9CC[C@@]8(C)[C@]6(C)CC7)nn5)c4)nn3)CC[C@]3(C)C(=CC[C@@H]4[C@@]5(C)CC[C@H](O)C(C)(C)[C@@H]5CC[C@]43C)[C@@H]2C1
Influenza A virus [1]
  IC50: 0.38 µM
[2]
  CC50: > 100 µM
Influenza A virus [3]
  IC50: 2.67 µM
Influenza B virus
  IC50: 28.4 µM
[4]
  selectivity ratio: > 37.5
[5]
  selectivity ratio: > 263
Influenza A virus [6]
  inhibition at 100 µM: > 80%
[7]
  selectivity ratio: > 3.53

## CC1(C)CC[C@]2(C(=O)NCCOCCn3cc(OCc4cc(COc5cn(CCOCCNC(=O)[C@]67CCC(C)(C)C[C@H]6C6=CC[C@@H]8[C@@]9(C)CC[C@H](O)C(C)(C)[C@@H]9CC[C@@]8(C)[C@]6(C)CC7)nn5)cc(COc5cn(CCOCCNC(=O)[C@]67CCC(C)(C)C[C@H]6C6=CC[C@@H]8[C@@]9(C)CC[C@H](O)C(C)(C)[C@@H]9CC[C@@]8(C)[C@]6(C)CC7)nn5)c4)nn3)CC[C@]3(C)C(=CC[C@@H]4[C@@]5(C)CC[C@H](O)C(C)(C)[C@@H]5CC[C@]43C)[C@@H]2C1
Influenza A virus [1]
  IC50: 16.7 µM
[2]
  CC50: > 100 µM
[5]
  selectivity ratio: > 5.98
Influenza A virus [6]
  inhibition at 100 µM: > 80%

## CC1(C)CC[C@]2(C(=O)NCCCCCc3cn(Cc4cc(Cn5cc(CCCCCNC(=O)[C@]67CCC(C)(C)C[C@H]6C6=CC[C@@H]8[C@@]9(C)CC[C@H](O)C(C)(C)[C@@H]9CC[C@@]8(C)[C@]6(C)CC7)nn5)cc(Cn5cc(CCCCCNC(=O)[C@]67CCC(C)(C)C[C@H]6C6=CC[C@@H]8[C@@]9(C)CC[C@H](O)C(C)(C)[C@@H]9CC[C@@]8(C)[C@]6(C)CC7)nn5)c4)nn3)CC[C@]3(C)C(=CC[C@@H]4[C@@]5(C)CC[C@H](O)C(C)(C)[C@@H]5CC[C@]43C)[C@@H]2C1
[2]
  CC50: > 100 µM
Influenza A virus [6]
  inhibition at 100 µM: > 80%

## CC1(C)CC[C@]2(C(=O)NCCCc3cn(CC(CO)(Cn4cc(CCCNC(=O)[C@]56CCC(C)(C)C[C@H]5C5=CC[C@@H]7[C@@]8(C)CC[C@H](O)C(C)(C)[C@@H]8CC[C@@]7(C)[C@]5(C)CC6)nn4)Cn4cc(CCCNC(=O)[C@]56CCC(C)(C)C[C@H]5C5=CC[C@@H]7[C@@]8(C)CC[C@H](O)C(C)(C)[C@@H]8CC[C@@]7(C)[C@]5(C)CC6)nn4)nn3)CC[C@]3(C)C(=CC[C@@H]4[C@@]5(C)CC[C@H](O)C(C)(C)[C@@H]5CC[C@]43C)[C@@H]2C1
Influenza A virus [1]
  IC50: 0.31 µM
[2]
  CC50: > 100 µM
Influenza A virus [8]
  Activity: Active
Influenza A virus [3]
  IC50: 1.71 µM
Influenza B virus
  IC50: 37.6 µM
[4]
  selectivity ratio: > 58.5
[5]
  selectivity ratio: > 323
Influenza A virus [6]
  inhibition at 100 µM: > 80%
[7]
  selectivity ratio: > 2.66
[9]
  inhibition: Active

## CC1(C)CC[C@]2(C(=O)NCCc3cn(CC(CO)(Cn4cc(CCNC(=O)[C@]56CCC(C)(C)C[C@H]5C5=CC[C@@H]7[C@@]8(C)CC[C@H](O)C(C)(C)[C@@H]8CC[C@@]7(C)[C@]5(C)CC6)nn4)Cn4cc(CCNC(=O)[C@]56CCC(C)(C)C[C@H]5C5=CC[C@@H]7[C@@]8(C)CC[C@H](O)C(C)(C)[C@@H]8CC[C@@]7(C)[C@]5(C)CC6)nn4)nn3)CC[C@]3(C)C(=CC[C@@H]4[C@@]5(C)CC[C@H](O)C(C)(C)[C@@H]5CC[C@]43C)[C@@H]2C1
Influenza A virus [1]
  IC50: 2.87 µM
[2]
  CC50: > 100 µM
[5]
  selectivity ratio: > 34.8
Influenza A virus [6]
  inhibition at 100 µM: > 80%

## CC1(C)CC[C@]2(C(=O)NCCCCCc3cn(CC(CO)(Cn4cc(CCCCCNC(=O)[C@]56CCC(C)(C)C[C@H]5C5=CC[C@@H]7[C@@]8(C)CC[C@H](O)C(C)(C)[C@@H]8CC[C@@]7(C)[C@]5(C)CC6)nn4)Cn4cc(CCCCCNC(=O)[C@]56CCC(C)(C)C[C@H]5C5=CC[C@@H]7[C@@]8(C)CC[C@H](O)C(C)(C)[C@@H]8CC[C@@]7(C)[C@]5(C)CC6)nn4)nn3)CC[C@]3(C)C(=CC[C@@H]4[C@@]5(C)CC[C@H](O)C(C)(C)[C@@H]5CC[C@]43C)[C@@H]2C1
Influenza A virus [1]
  IC50: 0.57 µM
[2]
  CC50: > 100 µM
Influenza A virus [3]
  IC50: 1.2 µM
Influenza B virus
  IC50: > 100 µM
[4]
  selectivity ratio: > 83.3
[5]
  selectivity ratio: > 175
Influenza A virus [6]
  inhibition at 100 µM: > 80%

## CC1(C)CC[C@]2(C(=O)NCc3cn(CC(CO)(Cn4cc(CNC(=O)[C@]56CCC(C)(C)C[C@H]5C5=CC[C@@H]7[C@@]8(C)CC[C@H](O)C(C)(C)[C@@H]8CC[C@@]7(C)[C@]5(C)CC6)nn4)Cn4cc(CNC(=O)[C@]56CCC(C)(C)C[C@H]5C5=CC[C@@H]7[C@@]8(C)CC[C@H](O)C(C)(C)[C@@H]8CC[C@@]7(C)[C@]5(C)CC6)nn4)nn3)CC[C@]3(C)C(=CC[C@@H]4[C@@]5(C)CC[C@H](O)C(C)(C)[C@@H]5CC[C@]43C)[C@@H]2C1
Influenza A virus [1]
  IC50: 4.69 µM
[2]
  CC50: > 100 µM
[5]
  selectivity ratio: > 21.3
Influenza A virus [6]
  inhibition at 100 µM: > 80%

## CC1(C)CC[C@]2(C(=O)NCc3cn(Cc4cc(Cn5cc(CNC(=O)[C@]67CCC(C)(C)C[C@H]6C6=CC[C@@H]8[C@@]9(C)CC[C@H](O)C(C)(C)[C@@H]9CC[C@@]8(C)[C@]6(C)CC7)nn5)cc(Cn5cc(CNC(=O)[C@]67CCC(C)(C)C[C@H]6C6=CC[C@@H]8[C@@]9(C)CC[C@H](O)C(C)(C)[C@@H]9CC[C@@]8(C)[C@]6(C)CC7)nn5)c4)nn3)CC[C@]3(C)C(=CC[C@@H]4[C@@]5(C)CC[C@H](O)C(C)(C)[C@@H]5CC[C@]43C)[C@@H]2C1
Influenza A virus [1]
  IC50: 6.86 µM
[2]
  CC50: > 100 µM
[5]
  selectivity ratio: > 14.6
Influenza A virus [6]
  inhibition at 100 µM: > 80%

## CC1(C)CC[C@]2(C(=O)NCCCCc3cn(CC(CO)(Cn4cc(CCCCNC(=O)[C@]56CCC(C)(C)C[C@H]5C5=CC[C@@H]7[C@@]8(C)CC[C@H](O)C(C)(C)[C@@H]8CC[C@@]7(C)[C@]5(C)CC6)nn4)Cn4cc(CCCCNC(=O)[C@]56CCC(C)(C)C[C@H]5C5=CC[C@@H]7[C@@]8(C)CC[C@H](O)C(C)(C)[C@@H]8CC[C@@]7(C)[C@]5(C)CC6)nn4)nn3)CC[C@]3(C)C(=CC[C@@H]4[C@@]5(C)CC[C@H](O)C(C)(C)[C@@H]5CC[C@]43C)[C@@H]2C1
Influenza A virus [1]
  IC50: 25.1 µM
[2]
  CC50: > 100 µM
[5]
  selectivity ratio: > 3.99
Influenza A virus [6]
  inhibition at 100 µM: > 80%

## CCOC(=O)C1=C[C@@H](OC(CC)CC)[C@H](NC(C)=O)[C@@H](N)C1 [OSELTAMIVIR PHOSPHATE]
Influenza A virus [1]
  IC50: 1.82 µM
[2]
  CC50: > 100 µM
Influenza A virus [3]
  IC50: > 100 µM
Influenza B virus
  IC50: > 100 µM
[5]
  selectivity ratio: > 55
Influenza A virus [6]
  inhibition at 100 µM: > 80%

## CC1(C)CC[C@]2(C(=O)NCCc3cn(Cc4cc(Cn5cc(CCNC(=O)[C@]67CCC(C)(C)C[C@H]6C6=CC[C@@H]8[C@@]9(C)CC[C@H](O)C(C)(C)[C@@H]9CC[C@@]8(C)[C@]6(C)CC7)nn5)cc(Cn5cc(CCNC(=O)[C@]67CCC(C)(C)C[C@H]6C6=CC[C@@H]8[C@@]9(C)CC[C@H](O)C(C)(C)[C@@H]9CC[C@@]8(C)[C@]6(C)CC7)nn5)c4)nn3)CC[C@]3(C)C(=CC[C@@H]4[C@@]5(C)CC[C@H](O)C(C)(C)[C@@H]5CC[C@]43C)[C@@H]2C1
Influenza A virus [1]
  IC50: 31.6 µM
[2]
  CC50: > 100 µM
[5]
  selectivity ratio: > 3.17
Influenza A virus [6]
  inhibition at 100 µM: > 80%

## CC1(C)CC[C@]2(C(=O)O)CC[C@]3(C)C(=CC[C@@H]4[C@@]5(C)CC[C@H](O)C(C)(C)[C@@H]5CC[C@]43C)[C@@H]2C1 [OLEANOLIC_ACID]
Influenza A virus [1]
  IC50: 72.3 µM
[2]
  CC50: > 100 µM
[5]
  selectivity ratio: > 1.38
Influenza A virus [6]
  inhibition at 100 µM: > 80%

## CC1(C)CC[C@]2(C(=O)NCCOCCOCCOCCn3cc(OCc4cc(COc5cn(CCOCCOCCOCCNC(=O)[C@]67CCC(C)(C)C[C@H]6C6=CC[C@@H]8[C@@]9(C)CC[C@H](O)C(C)(C)[C@@H]9CC[C@@]8(C)[C@]6(C)CC7)nn5)cc(COc5cn(CCOCCOCCOCCNC(=O)[C@]67CCC(C)(C)C[C@H]6C6=CC[C@@H]8[C@@]9(C)CC[C@H](O)C(C)(C)[C@@H]9CC[C@@]8(C)[C@]6(C)CC7)nn5)c4)nn3)CC[C@]3(C)C(=CC[C@@H]4[C@@]5(C)CC[C@H](O)C(C)(C)[C@@H]5CC[C@]43C)[C@@H]2C1
Influenza A virus [1]
  IC50: 9.84 µM
[2]
  CC50: > 100 µM
[5]
  selectivity ratio: > 10.2
Influenza A virus [6]
  inhibition at 100 µM: > 80%
